From ChEMBL document CHEMBL4257483, “Design, synthesis and bioactivities of phenithionate analogues or derivatives for anti-schistosomiasis” (Medchemcomm, 2018) come the findings set out here.

As usually defined, the pKa is the pH at which an ionisable group is half protonated. Read a high pKa as a weaker acid or stronger base. By IC50 is commonly meant the concentration that inhibits the measured activity by half. For orientation: logP means a log measure of how a compound divides between an organic and an aqueous phase. Lower therefore signals a more hydrophilic compound.

Values after ≈ are worked out from the molar mass of the structure shown.

The nature of data set [1]: Dissociation constant, pKa of the compound. In kind it is physicochemical.
Data set [2] deals with Schistosoma japonicum. The experiment in a line: Antischistosomal activity against Schistosoma japonicum imago derived from infected mouse assessed as reduction in imago viability after 72 hrs. Type of data set: functional, organism-based. In short, it runs like this:
(§1)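 Worms perfused with cold heparinised HBSS from mice infected percutaneously with S. japonicum cercariae: larvae at 15 days post-infection (260–280 cercariae), adults at 35 days (120–140 cercariae). Five male and female worms per well in 10% calf serum RPMI 1640 with penicillin, streptomycin and amphotericin B. Preincubated 4 h at 37 °C, 5% CO2, then compounds added and viability recorded over 72 h. IC50 taken at 50% survival. DMSO blank.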

Data set [3] can be described thus: Lipid/water partition coefficient, log P of the compound. In kind it is physicochemical.
Data set [4] concerns Schistosoma japonicum. The experiment in a line: Antischistosomal activity against Schistosoma japonicum larva derived from infected mouse assessed as reduction in larva viability after 72 hrs. In kind it is functional, organism-based. A digest of the protocol:
as §1

On to `CC(=O)Nc1ccc(OC(=S)Nc2ccc(Nc3ccc(C(Cl)(Cl)Cl)cc3)cc2)cc1`, for which the pKa in data set [1] was determined as 9.01. The half-maximal inhibitory concentration (IC50) in the data set with Schistosoma japonicum [2] worked out at 20.1 µg/mL (≈ 40.6 µM); with Schistosoma japonicum [4] it was 11.6 µg/mL (≈ 23.4 µM). In data set [3], this compound returned a log partition coefficient (logP) of 6.07.
On to `Oc1ccc(OC(=S)Nc2ccc(Sc3ccc(C(F)(F)F)cc3)cc2)cc1`, for which the pKa in data set [1] was determined as 9.22. For the same compound, the half-inhibitory concentration (IC50) stood at 31.9 µg/mL (≈ 75.6 µM) in the data set with Schistosoma japonicum [2] and 16.6 µg/mL (≈ 39.3 µM) in the data set on Schistosoma japonicum [4]. Further, the lipophilicity (logP) in data set [3] amounted to 6.66.
For `CC(=O)Nc1ccc(OC(=S)Nc2ccc(Nc3ccc(C(F)(F)F)cc3)cc2)cc1` the same measures were 9.05, 20 µg/mL (≈ 44.9 µM), 11.2 µg/mL (≈ 25.1 µM) and 5.32.
For `CC(=O)Nc1ccc(OC(=S)Nc2ccc(Oc3ccc([N+](=O)[O-])cc3)cc2)cc1` the same measures were 9.04, 14.1 µg/mL (≈ 33.3 µM), 8.24 µg/mL (≈ 19.5 µM) and 4.81.
In the same order, the values of `Oc1ccc(OC(=S)Nc2ccc(Sc3ccc(C(Cl)(Cl)Cl)cc3)cc2)cc1` are 9.22, 37.3 µg/mL (≈ 79.2 µM), 21.1 µg/mL (≈ 44.8 µM) and 7.43.
`CC(=O)Nc1ccc(OC(=S)Nc2ccc(Sc3ccc(C(Cl)(Cl)Cl)cc3)cc2)cc1` came in with a pKa in data set [1] of 9.01. Moreover, the IC50 in the data set with Schistosoma japonicum [2] was 40.4 µg/mL (≈ 78.9 µM); in the data set with Schistosoma japonicum [4], 23.5 µg/mL (≈ 46 µM). Moreover, the logP in data set [3] was 6.71.
For `O=[N+]([O-])c1ccc(Sc2ccc(NC(=S)Oc3ccc(O)cc3)cc2)cc1` the same measures were 9.21, 30.5 µg/mL (≈ 76.6 µM), 15.7 µg/mL (≈ 39.3 µM) and 5.25.
As to `CC(=O)Nc1ccc(OC(=S)Nc2ccc(Sc3ccc([N+](=O)[O-])cc3)cc2)cc1`, in data set [1], the pKa turned out to be 8.99. Further, the IC50 with Schistosoma japonicum [2] worked out at 31.2 µg/mL (≈ 71 µM); in the data set with Schistosoma japonicum [4] it was 16.7 µg/mL (≈ 37.9 µM). Also, in data set [3], the lipophilicity (logP) was 5.06.
In turn, `CC(=O)Nc1ccc(OC(=S)Nc2ccc(Oc3ccc(C(Cl)(Cl)Cl)cc3)cc2)cc1` had a pKa in data set [1] of 9.02. For the same compound, the IC50 with Schistosoma japonicum [2] was 18.3 µg/mL (≈ 36.9 µM); in the data set with Schistosoma japonicum [4], 10.2 µg/mL (≈ 20.6 µM). This compound also displayed a logP in data set [3] of 6.16.
`CC(=O)Nc1ccc(OC(=S)Nc2ccc(Sc3ccc(C(F)(F)F)cc3)cc2)cc1` gave a pKa in data set [1] of 9.02. Further, the figures for the IC50 in the data set on Schistosoma japonicum [2] and with Schistosoma japonicum [4] were 33.7 µg/mL (≈ 72.8 µM) and 19 µg/mL (≈ 41.1 µM), respectively. For the same compound, the log partition coefficient (logP) in data set [3] turned out to be 5.96.
Turning to `CC(=O)Nc1ccc(OC(=S)Nc2ccc(Nc3ccc([N+](=O)[O-])cc3)cc2)cc1`, the pKa in data set [1] worked out at 9.04. The IC50 with Schistosoma japonicum [2] turned out to be 15.2 µg/mL (≈ 36 µM); with Schistosoma japonicum [4], 8.22 µg/mL (≈ 19.5 µM). In data set [3], this compound gave a logP of 4.32.
For `CC(=O)Nc1ccc(OC(=S)Nc2ccc(Oc3ccc(C(F)(F)F)cc3)cc2)cc1` the same measures were 9.03, 17.3 µg/mL (≈ 38.7 µM), 10.4 µg/mL (≈ 23.2 µM) and 5.41.
